Measured values as given in the EternaBench riboswitch data.

Tested on: MS2 coat protein
Assay: apparent Kd, MS2 coat protein; higher = weaker binding; RNA-MaP array; FMN 200 µM where present
In short: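 The apparent Kd comes from binding curves fitted cluster by cluster, filtered, and summarised as a median. Those curves followed SNAP-549-labelled MS2 coat protein from 0.7 or 1.5 nM, doubling to 3 µM, on Illumina sequencing-chip clusters where stalled E. coli RNA polymerase had transcribed the designs, without and then with constant ligand. The buffer was 100 mM Tris-HCl pH 7.5, 80 mM KCl, 4 mM MgCl2, BSA, DTT, yeast tRNA and Tween-20, and green signal was normalised to red-channel RNA signal and control-cluster median Fmax.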

[1] = designed as: ON switch for flavin mononucleotide, no ligand
[2] = ligand present: flavin mononucleotide, designed as: ON switch for flavin mononucleotide
[3] = designed as: OFF switch for flavin mononucleotide, no ligand
[4] = ligand present: flavin mononucleotide, designed as: OFF switch for flavin mononucleotide

“AAUAAACAUGAGGAUCACCCAUGUAAAUGGGCGAUAGGAUAUGCGAAAAUAAAGAAAGAAGCAGAAGGAUCGAAGA” was tested, and the “apparent Kd” value [1] was 846 nM and the “apparent Kd” value [2] was 509 nM.

“AAGGCGGCUCAGGCCGAGUUUCGCAGAAGGGCACAUGAGGAUCACCCAUGUACCUGGUCUGAUGUGCAGGAUAUGUGAGUCAGC” was tested, and the “apparent Kd” value [3] was 5.6 nM and the “apparent Kd” value [4] was 10.4 nM.

For “AGCAUUGCUUAGAAGGGAAAUUUAUAAUUUAAUUCAGGAUAUAGAUACAGUACAACAUGAGGACAUGAGGAUCACCCAUGUAUA”, the “apparent Kd” value [1] was 25.8 nM and the “apparent Kd” value [2] was 19.3 nM.

For “GUCAGCUCGUGAGGAUAUACAACACUGCUUCGGCAGUGCAUUAAGAUCACAUGAGGAUCACCCAUGUAGAAGGCACGAGCUGAU”, the “apparent Kd” value [3] was 15 nM and the “apparent Kd” value [4] was 313 nM.

“CAUGUCCUCACAGGAUAUGCACCACUUUGUGGUGCAGAAGGGUGGUUACAUGAGGAUCACCCAUGUGGACAUGAUAUAUUUAAU” was tested, and the “apparent Kd” value [1] was 93.7 nM and the “apparent Kd” value [2] was 1150 nM.

“AUCAUGUCAGGAUAUGUGACAUGGAUCUUCGGAUCAAGAUCACAGAAGGGACAUGAGGAUCACCCAUGUCGAUC” was tested, and the “apparent Kd” value [3] was 98.8 nM and the “apparent Kd” value [4] was 53.4 nM.

“AGUCAGACAGGAUAUACGUGAGUGGAAAAAGUAUGUCCACUACAUGAGGAUCACCCAUGUAGAAGGGUCUGACA” was tested, and the “apparent Kd” value [3] was 17.7 nM and the “apparent Kd” value [4] was 14.7 nM.

“CCAACCGGCACCGGUUGAACAUGAGGAUCACCCAUGUACUCCAGAAGGCCGCCCAAGAACGGAGUGGAGGAUAUGGAGGUUCUC” was tested, and the “apparent Kd” value [1] was 15.5 nM and the “apparent Kd” value [2] was 12 nM.

“GACUGAUUGUAGAAGGUACUUAAUACUCAUGUAACAUGAGGAUCACCCAUGUAUCAACAAUAUUGUAAGGAUAUACAUAUCUCA” was tested, and the “apparent Kd” value [1] was 231 nM and the “apparent Kd” value [2] was 103 nM.

In the case of “UUUUUUUUAUGAGGAUAUAUUUUACAUACAAAACAUGAGGAUCACCCAUGUGUUGUCCCAUGUUUAUAGAAGGCAUUUUUUUUU”, the “apparent Kd” value [1] is reported as 418 nM and the “apparent Kd” value [2] is reported as 598 nM.

With “GGAUAGGACAGAGGAUAUACGGAUAGGAUCUACUAUCCUCCUUAAAUAACAUGAGGAUCACCCAUGUAGAAGGCUGUCCUAUCG” the “apparent Kd” value [3] was 16.9 nM and the “apparent Kd” value [4] was 40.5 nM.

In the case of “AGCCAGGAUGAGUACCUGAGCGGGAGAAGGUACGAGGGAUCGUCUGGACAUGAGGAUCACCCAUGUAAGGAUAUCCCGCCUAUU”, the “apparent Kd” value [3] is reported as 8.69 nM and the “apparent Kd” value [4] is reported as 15 nM.

With “UUGGUAUUCGUAGGAUAUCCGUCGCCACCGUGUGGAGAAGGACGAACAUGAGGAUCACCCAUGUAUCAUGGUGUGGGCGUUGUC” the “apparent Kd” value [3] was 92.5 nM and the “apparent Kd” value [4] was 90.1 nM.

With “UUACUAUCACAGAAGGGUAGAUAGUAUAUAGAUGCAGGAUAUGUGACAUGAGGAUCACCCAUGUUUCACCGACAUGAGGAUCAC” the “apparent Kd” value [3] was 60.4 nM and the “apparent Kd” value [4] was 66.2 nM.

In the case of “AGCUAGUGAGGAUAUACGAACAUGUCAAAAGACGUGAGGGAACAUGAGGAUCACCCAUGUAGAAGGCACUAGCA”, the “apparent Kd” value [3] is reported as 38.8 nM and the “apparent Kd” value [4] is reported as 33 nM.

In the case of “AAGAUGCGGGUAGGAUAUGGGAAUUAAUAAAGACCAGAAGGACUGGUCACACAACAUGAGGAUCACCCAUGUGUGUGUAGUGAA”, the “apparent Kd” value [3] is reported as 12.4 nM and the “apparent Kd” value [4] is reported as 10.9 nM.

With “GGUUGACAAAGUCAACCUAUUCGAACAUGAGGAUCACCCAUGUAGGAUAUGCUACUCAAAGAGUAGCAGAAGGACAUGUGCCUU” the “apparent Kd” value [3] was 32.7 nM and the “apparent Kd” value [4] was 172 nM.

For “UGUCGUGUUCGAGGAUAUGAAACUAGGCCGGGCACUGUACACCCGCCUGUCUCAGAAGGCGGACAUGAGGAUCACCCAUGUAAA”, the “apparent Kd” value [3] was 294 nM and the “apparent Kd” value [4] was 22.1 nM.

For “UUAUUUUUACAGAAGGUUUAAUAAUAUAUAUGAGAAGGAUAUGUAACAUGAGGAUCACCCAUGUUUCACCUAUAUGAGGAUCAU”, the “apparent Kd” value [3] was 7.26 nM and the “apparent Kd” value [4] was 6.11 nM.

With “CCAUGGAGUGUGAGGAUAUGCUGGUCCUUGGAUCAGCAGAAGGCACAUGAGGAUCACCCAUGUGAAUACCGUGG” the “apparent Kd” value [3] was 36.2 nM and the “apparent Kd” value [4] was 196 nM.

For “AACAGUACAGGAUAUACAUGAGGAUCACCCAUGUGAGAAACCACUGGCGUACCAGAAAGUAGAAGGGUACUGGA”, the “apparent Kd” value [3] was 79.7 nM and the “apparent Kd” value [4] was 97.8 nM.

With “AAUUAACAUGAGGAUCACCCAUGUGAGGAUAUGGUAUUAUUUGGACAGUUAUGAUAUACCAGAAGGCACAUAUA” the “apparent Kd” value [3] was 63.4 nM and the “apparent Kd” value [4] was 108 nM.

In the case of “AUUUAUGGCCAGAAGGACAUGAGGAUCACCCAUGUAGGAUAUGGACGAUUUUGCUUGGCGGUUCGUUUAGGAAGCACCGGUGGU”, the “apparent Kd” value [1] is reported as 23.8 nM and the “apparent Kd” value [2] is reported as 7.18 nM.

For “GCCAGAGCAGGAUAUCUAUAUUAUCACAUGAGGAUCACCCAUGUCCAGCGAAAGCUGGAGGGAGAAGGGCUCUGGC”, the “apparent Kd” value [3] was 73.2 nM and the “apparent Kd” value [4] was 33.8 nM.

In the case of “GGGCAUAAUACAUGAGGAUCACCCAUGUCAGAAAGGGUAAUCAGAAGGUACUAUUAGAGAAAGAGUAAGGAUAUGAAUAUGCCC”, the “apparent Kd” value [1] is reported as 973 nM and the “apparent Kd” value [2] is reported as 103 nM.

In the case of “UAGAUGGGAGGAUAUACGUAGAUGCGGAUUCGUGUGGUGCUACAUGAGGAUCACCCAUGUAGAAGGCCCGUCUU”, the “apparent Kd” value [3] is reported as 17.1 nM and the “apparent Kd” value [4] is reported as 72.2 nM.

In the case of “CCUCUACAUGAGGAUCACCCAUGUGAGGAUAUGCGAGGCACGCCCGAUGGGCGCGCCGGUAGAAGGCAUGUGGU”, the “apparent Kd” value [3] is reported as 23.6 nM and the “apparent Kd” value [4] is reported as 49.4 nM.

With “AGUCUCACUGAAGGAUAUGCAGGGUUUCAAGGGUUUCCUGCGACAUGAGGAUCACCCAUGUAAAUGCAGAAGGUCAGGACCCAA” the “apparent Kd” value [3] was 6.63 nM and the “apparent Kd” value [4] was 32.8 nM.

In the case of “UGGUACGAGGGAGGAUAUGGGAAGAUACAUGAGGAUCACCCAUGUUUAAGAAUGCCGAGAGGCAACUAGAAGGCCCUAGUACCU”, the “apparent Kd” value [1] is reported as 583 nM and the “apparent Kd” value [2] is reported as 21.9 nM.

With “UAUAUAAUUAAGAGCUGGAAUAAAACAUGAGGAUCACCCAUGUAGGAUAUCAGCACGAUAAGUGCUGAGAAGGACAACCAGCUC” the “apparent Kd” value [3] was 15.8 nM and the “apparent Kd” value [4] was 16.9 nM.

In the case of “GGUGUAUAUGAGAAGGCGAUCAUGAAACAUGAUCGAGGAUAUCAUGUAAACAUGAGGAUCACCCAUGUAUGGGAAUAUUGCACC”, the “apparent Kd” value [1] is reported as 133 nM and the “apparent Kd” value [2] is reported as 15 nM.

With “GCCAUCUCAUGAGGAUAUGCUCCUGUUUCGGGAGCAGAAGGCAUGUCAUAAGACAUGAGGAUCACCCAUGUAGUUAAGAUGGCA” the “apparent Kd” value [1] was 256 nM and the “apparent Kd” value [2] was 11.3 nM.

In the case of “ACGCCUCCUGUUAGGAUAUGCAUCGGGCUUCCGCAGCAGAAGGAACAUGAGGAUCACCCAUGUCAAAUAAAAUC”, the “apparent Kd” value [3] is reported as 15.3 nM and the “apparent Kd” value [4] is reported as 94.4 nM.

In the case of “AAGUGCCUGUCGAUGCUCGACAUGAGGAUCACCCAUGUACAGCAGGAUAUGCAGAACUACCUCGUGCAGAAGGGCUGUACCAAU”, the “apparent Kd” value [3] is reported as 97.1 nM and the “apparent Kd” value [4] is reported as 80.1 nM.

In the case of “UUAUCUCAUGAGAAGGACAUGAGGAUCACCCAUGUAGGAUAUCAUGGGUCAGAGGAAUUGAAUCUAAUGAUUCAAUUACUCUUC”, the “apparent Kd” value [1] is reported as 60.5 nM and the “apparent Kd” value [2] is reported as 10.4 nM.

For “GCGUGGUUCUAGAAGGUGCUAGCGAUAAGCUAGCAAGGAUAUAGACAUGAGGAUCACCCAUGUCUAAGAGAAAUAGACACACGC”, the “apparent Kd” value [3] was 4.56 nM and the “apparent Kd” value [4] was 5.09 nM.

For “CAGUAGAUCCGAGGAUAUACAAUCCGGAAACGGUACAUGAGGAUCACCCAUGUAGAAGGCGGAUCUACAGGUACUAAAGUACCA”, the “apparent Kd” value [3] was 5.77 nM and the “apparent Kd” value [4] was 7.65 nM.

With “CUUUUGUGAGGAUAUCAGUAGUAAAUAAAUAAAUUAACUACUGAGAAGGCACAUGAGGAUCACCCAUGUUCCUU” the “apparent Kd” value [3] was 13 nM and the “apparent Kd” value [4] was 29.4 nM.

In the case of “AAAAAGUCAGGAUAUACGAAAAAAAAAAAAAAAAAAAAAAAGUAGAAGGGACAUGAGGAUCACCCAUGUAAAAA”, the “apparent Kd” value [3] is reported as 78.2 nM and the “apparent Kd” value [4] is reported as 58.8 nM.

“AUACAUGAGGAUCACCCAUGUAAUUAAUUAAUUAAUAAGAUCUAGGAUAUCAGCUCGAAUAGAGCUGAGAAGGAGAUCACAUGU” was tested, and the “apparent Kd” value [1] was 23 nM and the “apparent Kd” value [2] was 14.4 nM.

For “GCCAUCAUAUGAGGAUAUGACACCGAAACGGUGUCAGAAGGCAUGUCGAUAGACAUGAGGAUCACCCAUGUAUUAAUGAUGGCA”, the “apparent Kd” value [1] was 1090 nM and the “apparent Kd” value [2] was 95.1 nM.

With “UGCCUGCAGUCAGGAUAUGAUAACUGGGUAUGGUCUUUGUAACGACAUGAGGAUCACCCAUGUUUUUAGAAGGGACGUGUCAGC” the “apparent Kd” value [3] was 363 nM and the “apparent Kd” value [4] was 127 nM.
